Results taken from paper PMC4889517 (Nanomedicine : nanotechnology, biology, and medicine, 2016).
“Also recorded” adds a separate entry of the source.

Assays:
[1] = tested on: PC-3 cell tumor xenografts; experiment: In vivo prostate tumor xenograft growth; set-up: species or system athymic nude mice; settings: 5 mg/kg i.p., 2 days/week from day 7 to day 25
In short: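 Male athymic nude mice, 6-8 weeks old (n = 5-6), received 3 million PC-3 cells in sterile saline SC. From day 7, dosing was i.p. twice weekly: free or sterically stabilized liposomal test compound at 5 mg/kg, with DMSO or empty liposome controls. Calipers were used on days 7, 14, 21 and 25, with volume = ½[length × width²]. Tumors were excised and weighed on day 25.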

[2] = tested on: MDA-231; experiment: MTT staining cytotoxicity, MDA-231; assay type: cell-based, human; settings: read-out: IC50 (MTT)
[3] = Body weight of tumor bearing mice; assay type: in vivo, athymic nude mice; settings: 5 mg/kg i.p., 2 days/week, after 25 days
In short: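 Athymic nude mice carried SC PC-3 xenografts and were dosed i.p. twice weekly from day 7. Groups were free or liposomal test compound at 5 mg/kg, DMSO, or empty liposomes. Body weight was recorded on day 25 after implantation, which was day 18 of treatment. Mean ± SEM.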

[4] = free form, rapid metabolism ref 10; cited from earlier work
[5] = tested on: prostate tumor xenograft; settings: daily administration ref 8; cited from earlier work
[6] = tested on: LNCaP cells; experiment: MTT staining cytotoxicity, LNCaP; assay type: cell-based, human; settings: read-out: IC50 (MTT)
In short: (§1)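 Cells were seeded at 5 × 10⁴ cells/ml (DU-145 in EMEM, LNCaP in RPMI, 10% FBS) and allowed to attach for 24 h. Free test compound was given at 1.56–50 μM, with DMSO and empty liposome controls, for 24, 48 or 72 h. MTT (0.25 mg/ml final) was added for 2 h at 37°C, formazan dissolved in DMSO, and absorbance read at 590 nm. IC50 came from the concentration-effect curve. Triplicates, n = 3.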

[7] = tested on: human prostate cancer PC-3, LNCaP and DU-145 cells; experiment: MTT staining cytotoxicity in prostate cancer cell lines; assay type: cell-based; settings: concentrations of 5-30 μM; 24, 48, 72 hrs
[8] = tested on: DU-145 cells; experiment: MTT staining cytotoxicity, DU-145; assay type: cell-based, human
In short: as §1

[9] = tested on: PC-3 cells; experiment: Annexin V and PI staining by flow cytometry; assay type: cell-based, human; settings: PC-3, 48 hr; free IPA-3 20-30 μM
In short: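 PC-3 cells (F12K, 10% FBS, 37°C, 5% CO₂) were grown 24 h, then exposed to free test compound, liposomal test compound or empty liposomes. After treatment they were PBS-washed twice and stained for 10 min with annexin V-FITC and PI in HEPES binding buffer (140 mM NaCl, 1.8 mM CaCl2, pH 7.4). Cells were washed three times, scraped off, and 10,000 events counted by flow cytometry. Mean ± SEM of percent stained cells.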

[10] = tested on: MCF-7; experiment: MTT staining cytotoxicity, MCF-7; assay type: cell-based, human; settings: read-out: IC50 (MTT)
[11] = tested on: PC-3 cell tumor xenografts; experiment: TUNEL assay of apoptosis in tumor xenograft sections; assay type: in vivo, athymic nude mice; settings: 5 mg/kg i.p., 2 days/week, day 25
In short: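 PC-3 xenografts were collected on day 25, after 18 days of i.p. dosing twice weekly at 5 mg/kg, with DMSO and empty liposome controls. Frozen sections were fixed in 2% paraformaldehyde (4°C, 30 min) and permeabilized in ethanol:acetic acid 2:1. They were labeled with fluorescein-12-dUTP by terminal deoxynucleotidyl transferase and counterstained with DAPI. TUNEL-positive cells were counted by fluorescence microscopy (n = 4).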

Structure (SMILES): Oc1ccc2ccccc2c1SSc1c(O)ccc2ccccc12 [IPA-3]
- PC-3 cell tumor xenograft growth [1]: ineffective; also recorded: did not have a significant effect
- IC50 [2]: 8 µM
- effect on body weight of mice [3]: no significant effect
- half-life in vivo [4]: very short
- prostate tumor xenograft growth [5]: reduced
- IC50 [6]: 10 µM
- effect on MTT staining [7]: concentration- and time-dependent decreases in MTT staining
- susceptibility to toxicity (MTT staining) ([8]; DU-145 compared to PC-3 and LNCaP cells): less susceptible
- IC50 ([8]; read-out: IC50 (MTT), DU-145): ~32 µM
- percent cells staining positive for annexin V alone [9]: significantly increased
- percent cells staining positive for both annexin V and PI [9]: significantly increased
- IC50 [10]: 25 µM
- number of apoptotic (TUNEL positive) cells per field compared to control groups [11]: significant increases
